According to ChEMBL document CHEMBL4616650, “Spongian Diterpenoids Derived from the Antarctic Sponge Dendrilla antarctica Are Potent Inhibitors of the Leishmania Parasite” (J Nat Prod, 2020):

Key:
J774.A1 = assay: Cytotoxicity against mouse J774A.1 cells incubated for 72 hrs by CellTiter 96 AQueous One solution cell proliferation assay; type: cell-based; conditions: J774.A1, 72 h
In short: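 J774A.1 macrophages in RPMI 1640 with 10% heat-inactivated FBS, pH 7.2. Seeded at 50 000 cells per well with six 2-fold dilutions, final 50 to 1.6 μg/mL, 72 h at 37 °C, 5% CO2. MTS reagent added for a further 4 h; absorbance read at 490 nm.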

Leishmania donovani = assay: Antileishmanial activity against Leishmania donovani MHOM/SD/75/1246/130 amastigotes infected in mouse J774A.1 cells incubated for 72 hrs by DRAQ5 fluorescent probe based assay; type: functional, organism-based; conditions: MHOM/SD/75/1246/130, J774.A1, 72 h
In short: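 Axenic amastigotes grown at 37 °C in RPMI 1640 pH 5.5 with HEPES, MES, hemin, xanthine, Tween-80, tryptone-peptone, 20% heat-inactivated FBS. 2000 J774A.1 macrophages per well infected at 10:1 parasites:cells, 24 h, 37 °C, 5% CO2; extracellular parasites washed off. Compounds from 10 μg/mL top, 1:2 serial dilutions, 72 h. Fixed 2% paraformaldehyde, DraQ5 5 μM nuclear stain; high-content imaging counts amastigotes per 500 macrophages; IC50 derived.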

[1] = Selectivity index, ratio of cytotoxicity against mouse J774A.1 cells to antileishmanial activity against Leishmania donovani MHOM/SD/75/1246/130 amastigotes infected in mouse J774A.1 cells; type: toxicity, cell-based; conditions: read-out: Ratio IC50

IC50 (Leishmania donovani) | Compound | IC50 (J774.A1) | selectivity ratio [1]
6.5 µM | CO[C@@H]1O[C@H](OC)c2c1ccc([C@@]1(C)CCCC(C)(C)C1)c2[C@@H](C)C(=O)O | > 133 µM | –
1.4 µM | CO[C@H]1O[C@H](OC)c2c1ccc([C@@]1(C)CCCC(C)(C)C1)c2[C@@H](C)C(=O)O | > 133 µM | > 95
3.5 µM | CC(=O)O[C@@H]1O[C@H]2OC(=O)[C@H](C)C3=C([C@@]4(C)CCCC(C)(C)C4)CC[C@@H]1[C@H]32 | > 133 µM | > 38
2.9 µM | CCCCCCCCCCCCCCCCOP(=O)([O-])OCC[N+](C)(C)C [MILTEFOSINE] | > 120 µM | –
26.7 µM | CO[C@H]1OC(=O)c2ccc([C@@]3(C)CCCC(C)(C)C3)c([C@@H](C)C(=O)O)c21 | 42.4 µM | –
> 29 µM | CO[C@H]1OC(=O)[C@H](C)c2c([C@@]3(C)CCCC(C)(C)C3)ccc(C=O)c21 | 54.6 µM | –
1.9 µM | C[C@H]1C(=O)O[C@@H](O)c2c(C=O)ccc([C@@]3(C)CCCC(C)(C)C3)c21 | > 150 µM | > 100
0.8 µM | CO[C@@H]1O[C@@H](OC)c2c1ccc([C@@]1(C)CCCC(C)(C)C1)c2[C@@H](C)C(=O)O [MEMBRANOLIDE C] | > 133 µM | > 166
9.7 µM | COC(=O)[C@H](C)c1c([C@@]2(C)CCCC(C)(C)C2)ccc2c1C(=O)OC2 | 76.8 µM | –
11.2 µM | CC(=O)O[C@@H]1O[C@H]2OCC3=C(C)[C@@H]([C@@]4(C)CCCC(C)(C)C4)CC[C@@H]1[C@H]32 | 73.4 µM | –
12 µM | CO[C@H]1O[C@@H](OC(C)=O)c2ccc([C@@]3(C)CCCC(C)(C)C3)c([C@@H](C)C(=O)O)c21 | 62.9 µM | –
6.6 µM | CO[C@H]1O[C@@H](OC)c2c1ccc([C@@]1(C)CCCC(C)(C)C1)c2[C@@H](C)C(=O)O [MEMBRANOLIDE D] | 95 µM | –
3.1 µM | CC(=O)O[C@@H]1O[C@H]2OC(=O)[C@H](C)C3C([C@@]4(C)CCCC(C)(C)C4)=CC=C1C32 (stereo partly specified) | 12.3 µM | 4
